# Activity calls are given as the source filed them. The calls are words filed in the database; no cut-off is given here.
# How the values were obtained:
# [1] = Inhibition of bacterial ImiS expressed in Escherichia coli BL21 (DE3) using imipenem as substrate preincubated for 3 hrs with enzyme followed by substrate addition by spectrometry analysis; set-up: species or system Bacteria
# Procedure, shortened: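 Purified ImiS preincubated 3 h with inhibitor (six concentrations, 0.01–20 μM; DMSO below 0.5%) in 30 mM Tris pH 7.0, 25 °C; imipenem 40 μM. Hydrolysis read at 300 nm, rates in triplicate. IC50 from linear fit of mean percent inhibition against inhibitor concentration.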
# [2] = test system: Bacteria; test: Inhibition of bacterial ImiS expressed in Escherichia coli BL21 (DE3) at 20 uM using imipenem as substrate by spectrometry analysis relative to control
# Procedure, shortened: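 Purified ImiS with imipenem (40 μM) in 30 mM Tris pH 7.0; inhibitor at 20 μM, DMSO below 0.5%. Hydrolysis followed at 300 nm by UV-vis; initial rates in triplicate, averaged. Percent inhibition = activity without inhibitor (100%) minus residual activity.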
# [3] = test system: Bacteria; test: Inhibition of bacterial L1 expressed in Escherichia coli BL21 (DE3) at 20 uM using cefazolin as substrate by spectrometry analysis relative to control
# Procedure, shortened: (§1)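 Purified L1 or NDM-1; cefazolin (40 μM) substrate, hydrolysis monitored at 262 nm by UV-vis. Inhibitor at 20 μM. Initial rates with and without inhibitor measured in triplicate and averaged; percent inhibition = uninhibited activity (100%) minus residual activity.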
# [4] = test system: Bacteria; test: Inhibition of bacterial NDM-1 expressed in Escherichia coli BL21 (DE3) at 20 uM using cefazolin as substrate by spectrometry analysis relative to control; procedure, shortened: as §1
# [5] = test system: Bacteria; test: Inhibition of beta-lactamase ImiS (unknown origin) in expressed Escherichia coli BL21 (DE3) assessed as potentiation of imipenem induced antibacterial activity by measuring imipenem MIC at 64 ug/ml incubated for 16 hrs by CLSI broth microdilution method (reference value: 16 ug/ml); details: dose 64.0 µg/ml
# Procedure, shortened: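 E. coli BL21 (DE3) carrying pET26b-ImiS grown in MH broth to OD600 0.5, diluted to 1 × 10^5 CFU mL–1. CLSI broth dilution; imipenem serially diluted, inhibitor at 64 μg mL–1 stock.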
# [6] = test system: Bacteria; test: Inhibition of beta-lactamase ImiS (unknown origin) expressed in Escherichia coli BL21 (DE3) assessed as potentiation of meropenem induced antibacterial activity by measuring meropenem MIC at 64 ug/ml incubated for 16 hrs by CLSI broth microdilution method (reference value: 64 ug/ml); details: dose 64.0 µg/ml
# [7] = Mixed type inhibition of bacterial ImiS using varying levels of imipenem as substrate assessed as hydrolysis by Line weaver Burk plot analysis; set-up: species or system Bacteria
# Procedure, shortened: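 Initial imipenem hydrolysis rates by ImiS at 20, 40, 60, 80 and 100 μM substrate, inhibitor at 0, 1, 5 and 10 μM; 300 nm read-out, triplicate. Mode assigned from Lineweaver–Burk plots; Ki from fits of initial velocity against substrate concentration at each inhibitor level.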
# [8] = Cytotoxicity against mouse L929 cells assessed as cell viability up to 200 uM measured after 48 hrs by MTT assay; type: cell-based; details: read-out: Activity
# [9] = test system: Bacteria; test: Inhibition of bacterial ImiS expressed in Escherichia coli BL21 (DE3) at 10 uM using imipenem as substrate by spectrometry analysis relative to control
# Procedure, shortened: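 Time and concentration dependence: ImiS incubated with inhibitor at 0.5, 1 or 5 μM over varying times, or over 0.01–10 μM for the inhibition curve; residual activity against imipenem measured spectrophotometrically at 300 nm in 30 mM Tris pH 7.0.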
# [10] = test system: Bacteria; test: Inhibition of bacterial ImiS expressed in Escherichia coli BL21 (DE3) by measuring hydrolysis of imipenem using imipenem as substrate preincubated for 3 hrs with enzyme followed by substrate addition by isothermal titration calorimetric method; details: dose microM 0.1-10, time 3.0 hrs
# Procedure, shortened: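 ITC, single-injection mode, 25 °C, 30 mM Tris with 0.5% DMSO. ImiS (100 nM) preincubated 3 h with inhibitor (0–10 μM), then one 38 μL injection of imipenem (0.5 mM); stirring 750 rpm. Heat flow (dq/dt) recorded every 1 s until return to baseline.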
# [11] = test system: Mus musculus; test: In vivo antibacterial activity against Escherichia coli BL21 (DE3) expressing ImiS infected in Kunming mouse assessed as reduction in bacterial load spleen at 10 mg/kg, ip administered after 2 hrs post infection and measured after 24 hrs; type: functional, organism-based
# Procedure, shortened: (§2)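 Kunming mice (male and female, 20 ± 2 g), six per group, infected ip with 200 μL E. coli BL21 (DE3)-ImiS suspension (OD600 = 1.0). At 2 h, single ip dose: PBS, meropenem 10 mg kg–1, inhibitor 10 mg kg–1, or meropenem plus inhibitor (each 10 mg kg–1). Euthanized 24 h post-infection; 0.1 g spleen and liver homogenized in 1 mL PBS, serially diluted, plated on LB agar for cfu.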
# [12] = test system: Mus musculus; test: In vivo inhibition of beta-lactamase ImiS (unknown origin) expressed in Escherichia coli BL21 (DE3) infected in Kunming mouse assessed as potentiation of meropenem-induced reduction in bacterial load in spleen at 10 mg/kg, ip administered after 2 hrs post infection and measured after 24 hrs; type: functional, organism-based; procedure, shortened: as §2
# [13] = test system: Mus musculus; test: In vivo inhibition of beta-lactamase ImiS (unknown origin) expressed in Escherichia coli BL21 (DE3) infected in Kunming mouse assessed as potentiation of meropenem-induced reduction in bacterial load in liver at 10 mg/kg, ip administered after 2 hrs post infection and measured after 24 hrs; type: functional, organism-based; procedure, shortened: as §2
# [14] = test system: Escherichia coli; test: In vivo antibacterial activity against Escherichia coli BL21(DE3) expressing ImiS infected in Kunming mouse assessed as reduction in bacterial load liver at 10 mg/kg, ip administered after 2 hrs post infection and measured after 24 hrs; type: functional, organism-based; procedure, shortened: as §2
Compound,IC50 [1],inhibition [2],inhibition [3],inhibition [4],MIC [5],MIC [6],Ki [7],viability at 48 h [8],inhibition [9],inhibition [10],Activity [11],inhibition [12],inhibition [13],Activity [14]
NS(=O)(=O)c1ccc(NC(=O)c2cccc([N+](=O)[O-])c2)cc1,4.8 µM,> 70%,< 20%,< 20%,8 µg/mL,32 µg/mL,–,–,–,–,–,–,–,–
CCN(CC)c1ccc2c(-c3ccccc3C(=O)Oc3ccc(S(N)(=O)=O)cc3)c3ccc(=[N+](CC)CC)cc-3oc2c1,6.8 µM,–,–,–,8 µg/mL,32 µg/mL,–,–,–,–,–,–,–,–
NS(=O)(=O)c1cccc(NC(=O)c2cccc(Br)c2)c1,0.14 µM,> 70%,< 20%,< 20%,4 µg/mL,16 µg/mL,–,–,–,–,–,–,–,–
NS(=O)(=O)c1ccc(NC(=O)CCc2ccccc2)cc1,3.5 µM,> 70%,< 20%,< 20%,8 µg/mL,32 µg/mL,–,–,–,–,–,–,–,–
NS(=O)(=O)c1ccc(NC(=O)c2ccccc2)cc1,7.5 µM,> 70%,< 20%,< 20%,8 µg/mL,32 µg/mL,–,–,–,–,–,–,–,–
NS(=O)(=O)c1ccc(NC(=O)c2cccc(Br)c2)cc1,2.7 µM,> 70%,< 20%,< 20%,8 µg/mL,32 µg/mL,–,–,–,–,–,–,–,–
CC(C)(C)c1ccc(C(=O)Nc2cccc(S(N)(=O)=O)c2)cc1,0.23 µM,> 70%,< 20%,< 20%,4 µg/mL,16 µg/mL,–,–,–,–,–,–,–,–
NS(=O)(=O)c1cccc(NC(=O)c2cccc([N+](=O)[O-])c2)c1,0.86 µM,> 70%,< 20%,< 20%,4 µg/mL,16 µg/mL,–,–,–,–,–,–,–,–
NS(=O)(=O)c1ccc(NC(=O)c2ccc(O)cc2)cc1,5.6 µM,> 70%,< 20%,< 20%,8 µg/mL,32 µg/mL,–,–,–,–,–,–,–,–
COC(=O)c1ccc(C(=O)Nc2ccc(S(N)(=O)=O)cc2)cc1,7.3 µM,> 70%,< 20%,< 20%,8 µg/mL,32 µg/mL,8 µM,–,–,–,–,–,–,–
NS(=O)(=O)c1ccc(NC(=O)c2ccc(Cl)cc2)cc1,5.1 µM,> 70%,< 20%,< 20%,8 µg/mL,32 µg/mL,–,> 80%,–,–,–,–,–,–
NS(=O)(=O)c1ccc(NC(=O)c2ccc(C(F)(F)F)cc2)cc1,9.3 µM,> 70%,< 20%,< 20%,8 µg/mL,32 µg/mL,–,–,–,–,–,–,–,–
CC(C)(C)c1ccc(C(=O)Nc2ccc(S(N)(=O)=O)cc2)cc1,3.3 µM,> 70%,< 20%,< 20%,8 µg/mL,32 µg/mL,–,–,–,–,–,–,–,–
NS(=O)(=O)c1cccc(NC(=O)CCc2ccccc2)c1,0.16 µM,> 70%,< 20%,< 20%,4 µg/mL,16 µg/mL,–,–,–,–,–,–,–,–
NS(=O)(=O)c1cccc(NC(=O)c2ccc(C(F)(F)F)cc2)c1,0.31 µM,> 70%,< 20%,< 20%,4 µg/mL,16 µg/mL,–,–,–,–,–,–,–,–
NS(=O)(=O)c1ccccc1NC(=O)c1ccc(Cl)cc1,5.4 µM,> 70%,< 20%,< 20%,8 µg/mL,32 µg/mL,–,–,–,–,–,–,–,–
CC(C)(C)c1ccc(C(=O)Nc2ccccc2S(N)(=O)=O)cc1,4.6 µM,> 70%,< 20%,< 20%,8 µg/mL,32 µg/mL,–,> 80%,–,–,–,–,–,–
NS(=O)(=O)c1cccc(NC(=O)c2ccc(Cl)cc2)c1,0.44 µM,> 70%,< 20%,< 20%,4 µg/mL,16 µg/mL,–,> 80%,–,–,–,–,–,–
NS(=O)(=O)c1cccc(NC(=O)c2ccccc2)c1,0.15 µM,> 70%,< 20%,< 20%,4 µg/mL,16 µg/mL,–,–,–,–,–,–,–,–
NS(=O)(=O)c1ccc(NC(=O)CC(c2ccccc2)c2ccccc2)cc1,4.1 µM,> 70%,< 20%,< 20%,8 µg/mL,32 µg/mL,–,–,–,–,–,–,–,–
COC(=O)c1ccc(C(=O)Nc2cccc(S(N)(=O)=O)c2)cc1,0.11 µM,95%,< 20%,< 20%,4 µg/mL,16 µg/mL,0.55 µM,> 80%,92%,Dose-dependent effect,inactive,Active,Active,inactive

# Reference: ChEMBL document CHEMBL4673174, “meta-Substituted benzenesulfonamide: a potent scaffold for the development of metallo-beta-lactamase ImiS inhibitors” (RSC Med Chem, 2020)
